Reference: ChEMBL document CHEMBL1127415 (J Med Chem, 1994)
Each block holds one compound with its values, some of them ahead of it.

Columns and labels:
[1] = biological target: T1, Type-2 angiotensin II receptor (Rattus norvegicus, UniProt P35351); assay: In vitro binding affinity for angiotensin II AT2 receptor in rat midbrain
T1 sequence (P35351 whole entry): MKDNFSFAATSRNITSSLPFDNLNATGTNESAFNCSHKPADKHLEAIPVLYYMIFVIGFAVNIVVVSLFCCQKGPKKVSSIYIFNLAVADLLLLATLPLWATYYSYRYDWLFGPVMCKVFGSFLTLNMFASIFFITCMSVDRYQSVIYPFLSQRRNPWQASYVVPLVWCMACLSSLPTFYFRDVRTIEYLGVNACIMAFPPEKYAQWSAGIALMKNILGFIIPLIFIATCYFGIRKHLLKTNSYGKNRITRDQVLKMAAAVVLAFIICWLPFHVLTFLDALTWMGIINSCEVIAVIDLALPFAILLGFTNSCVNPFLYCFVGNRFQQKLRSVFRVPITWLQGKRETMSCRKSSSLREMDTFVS
In short: (§1)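 Radioligand binding IC50 values. AT1 was measured on rabbit aortic receptor preparations and AT2 on rat midbrain receptor preparations.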

Rattus norvegicus [2] = assay: The compound was evaluated for the % peak inhibition of angiotensin II pressor response for dose of 0.1 mg/kg intravenous administration in conscious rats.; format: functional
In short: (§2)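 Conscious normotensive rats received antagonists as potassium salts, iv or po. Pressor responses to exogenous AII were measured repeatedly after dosing and reported as % peak inhibition (mean ± SE) and duration of action in h. Methoxamine pressor response served as a specificity check.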

Rattus norvegicus [3] = assay: The duration of action for the % peak inhibition of angiotensin II pressor response for dose of 0.1 mg/kg intravenous administration in conscious rats.; format: functional; in short: as §2
[4] = biological target: T2, Type-1 angiotensin II receptor (Oryctolagus cuniculus, UniProt P34976); assay: In vitro binding affinity for angiotensin II AT1 receptor in rabbit aorta; format: tissue-based; in short: as §1
T2 sequence (P34976 whole entry): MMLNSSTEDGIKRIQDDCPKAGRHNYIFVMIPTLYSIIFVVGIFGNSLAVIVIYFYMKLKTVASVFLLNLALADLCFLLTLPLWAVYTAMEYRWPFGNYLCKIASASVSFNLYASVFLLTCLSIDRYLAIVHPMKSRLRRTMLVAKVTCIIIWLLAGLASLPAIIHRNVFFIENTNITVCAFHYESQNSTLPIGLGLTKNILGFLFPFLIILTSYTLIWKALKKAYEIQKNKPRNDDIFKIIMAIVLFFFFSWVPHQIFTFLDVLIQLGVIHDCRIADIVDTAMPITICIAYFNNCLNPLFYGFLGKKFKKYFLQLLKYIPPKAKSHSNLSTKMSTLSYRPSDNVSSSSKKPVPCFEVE

Rattus norvegicus [5] = assay: The duration of action for the % peak inhibition of angiotensin II pressor response for dose of 0.3 mg/kg peroral administration in conscious rats.; format: functional; conditions: route oral; in short: as §2
Rattus norvegicus [6] = assay: The compound was evaluated for the % peak inhibition of angiotensin II pressor response for dose of 0.3 mg/kg peroral administration in conscious rats.; format: functional; conditions: route oral; in short: as §2
Rattus norvegicus [7] = assay: The duration of action for the % peak inhibition of angiotensin II pressor response for dose of 1.0 mg/kg intravenous administration in conscious rats.; format: functional; in short: as §2
Rattus norvegicus [8] = assay: The compound was evaluated for the % peak inhibition of angiotensin II pressor response for dose of 1.0 mg/kg intravenous administration in conscious rats.; format: functional; in short: as §2
Rattus norvegicus [9] = assay: The compound was evaluated for the ED50 for inhibition of A II pressor response in rat for peroral administration.
Rattus norvegicus [10] = assay: The compound was evaluated for the ED50 for inhibition of A II pressor response in rat for intravenous administration
Rattus norvegicus [11] = assay: The duration of action for the % peak inhibition of angiotensin II pressor response for dose of 0.1 mg/kg perol administration in conscious rats.; format: functional; in short: as §2
Rattus norvegicus [12] = assay: The compound was evaluated for the % peak inhibition of angiotensin II pressor response for dose of 0.1 mg/kg perol administration in conscious rats.; format: functional; in short: as §2
Rattus norvegicus [13] = assay: The compound was evaluated for the % peak inhibition of angiotensin II pressor response for dose of 1.0 mg/kg peroral administration in conscious rats.; format: functional; conditions: route oral; in short: as §2
Macaca mulatta [14] = assay: The compound was evaluated for the ED50 for inhibition of A II pressor response in rhesus monkeys for peroral administration.
Macaca mulatta [15] = assay: The compound was evaluated for the ED50 for inhibition of A II pressor response in rhesus monkeys for intravenous administration
Rattus norvegicus [16] = assay: The compound was evaluated for the ED50 for inhibition of A II pressor response in rats for intravenous administration
[17] = biological target: T3, Angiotensin II receptor (Rattus norvegicus) (UniProt P29089+P25095+P35351)
[18] = Ratio of the of A II pressor responses in rhesus monkey, p.o./i.v.; format: functional
In short: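 Sodium/volume-depleted rhesus monkeys dosed iv or orally; inhibition of the AII pressor response tracked over time. Ratio is oral ED50 divided by iv ED50.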

Rattus norvegicus [19] = assay: The duration of action for the % peak inhibition of angiotensin II pressor response for dose of 1.0 mg/kg peroral administration in conscious rats.; format: functional; conditions: route oral; in short: as §2
[20] = Ratio of the of A II pressor responses in dog, p.o./i.v.; format: functional
In short: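 Conscious normotensive mongrel dogs with an arterial catheter for continuous mean arterial pressure and vein catheters for dosing. Patency checked with norepinephrine 1.6 μg/kg iv. AII 0.1 μg/kg iv boluses given at –45, –30 and –15 min. Antagonist given iv or by oral gavage at 0 min, then AII rechallenged repeatedly to 6 h (24 h if needed). Ratio is oral ED50 divided by iv ED50.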

Rattus norvegicus [21] = assay: The duration of action for the % peak inhibition of angiotensin II pressor response for dose of 0.03 mg/kg intravenous administration in conscious rats.
[22] = Ratio of the of A II pressor responses in rat, p.o./i.v.; format: functional
In short: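 Conscious normotensive rats; potassium salt given iv or orally; inhibition of the pressor response to exogenous iv AII followed over time. Ratio is oral ED50 divided by iv ED50.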

Canis familiaris [23] = assay: The compound was evaluated for the ED50 for inhibition of A II pressor response in dogs for intravenous administration
[24] = biological target: T3, Angiotensin II receptor (Rattus norvegicus); remark: listed apart in the source
[25] = biological target: T3, Angiotensin II receptor (Rattus norvegicus); remark: listed apart in the source
Macaca mulatta [26] = assay: The duration of action for the % peak inhibition of A II pressor response for dose of 0.1 mg/kg peroral administration in rhesus monkeys.; conditions: route oral
Rattus norvegicus [27] = assay: The compound was evaluated for the % peak inhibition of angiotensin II pressor response for dose of 0.1 mg/kg peroral administration in conscious rats.; format: functional; conditions: route oral; in short: as §2
Canis familiaris [28] = assay: The compound was evaluated for the ED50 for inhibition of A II pressor response in dogs for peroral administration.

T3 sequence (P25095 whole entry, looked up, one chain of several): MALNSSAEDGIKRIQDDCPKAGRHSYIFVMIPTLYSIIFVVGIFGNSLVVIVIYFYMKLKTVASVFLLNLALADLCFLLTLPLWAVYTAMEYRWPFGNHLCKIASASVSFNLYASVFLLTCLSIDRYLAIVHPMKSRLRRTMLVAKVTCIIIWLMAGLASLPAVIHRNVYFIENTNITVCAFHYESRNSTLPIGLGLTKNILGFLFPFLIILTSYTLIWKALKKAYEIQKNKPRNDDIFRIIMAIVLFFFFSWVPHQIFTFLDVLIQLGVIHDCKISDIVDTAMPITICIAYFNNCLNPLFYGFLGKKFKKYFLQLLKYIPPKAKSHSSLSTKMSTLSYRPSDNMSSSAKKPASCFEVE
T3 sequence (P29089 whole entry, looked up, one chain of several): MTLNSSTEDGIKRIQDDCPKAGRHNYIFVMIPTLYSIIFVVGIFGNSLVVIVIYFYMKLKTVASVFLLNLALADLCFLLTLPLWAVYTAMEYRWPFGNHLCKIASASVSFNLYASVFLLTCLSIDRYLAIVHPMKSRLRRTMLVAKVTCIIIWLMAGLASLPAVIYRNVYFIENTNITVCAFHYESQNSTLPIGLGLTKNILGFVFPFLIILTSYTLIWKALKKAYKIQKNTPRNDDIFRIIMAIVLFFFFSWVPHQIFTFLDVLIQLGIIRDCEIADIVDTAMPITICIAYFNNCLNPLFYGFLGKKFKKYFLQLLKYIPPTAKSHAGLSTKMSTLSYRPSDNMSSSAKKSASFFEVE

SMILES: CCCCc1nc(Cl)c(C(=O)O)n1Cc1ccc(-c2ccccc2-c2nn[nH]n2)cc1 [CARBOXYLIC ACID METABOLITE]
IC50 [1]: 50000 nM

SMILES: CCCCc1nc(Cl)c(CO)n1Cc1ccc(-c2ccccc2-c2nnn[nH]2)cc1 [LOSARTAN]
ED50 (Rattus norvegicus [9]): 0.66 mg/kg
ED50 (Rattus norvegicus [10]): 0.28 mg/kg

SMILES: CCc1nc2c(C)cc(C)nc2n1Cc1ccc(-c2ccccc2S(=O)(=O)NC(=O)c2ccccc2)cc1
inhibition in vivo at 1 mg/kg (Rattus norvegicus [13]): 99%
ED50 (Macaca mulatta [14]): 0.1 mg/kg
ED50 (Macaca mulatta [15]): 0.036 mg/kg
ED50 (Rattus norvegicus [16]): 0.014 mg/kg
inhibition in vivo at 0.1 mg/kg (Rattus norvegicus [2]): 94%
IC50 [1]: 2900 nM
Duration [17]: 4 h
Ratio [18]: 3
Duration (Rattus norvegicus [19]): >6 h
Ratio [20]: 2
Duration (Rattus norvegicus [21]): 6 h
Ratio [22]: 5
ED50 (Canis familiaris [23]): 0.017 mg/kg
Duration [24]: > 5 h
Duration [25]: > 5 h
Duration (Macaca mulatta [26]): ~3 h
Duration (Rattus norvegicus [3]): 6 h
IC50 [4]: 0.2 nM
inhibition in vivo at 0.1 mg/kg (Rattus norvegicus [27]): 64%
ED50 (Canis familiaris [28]): 0.035 mg/kg

Second part, led by results:

IC50 [1]: 1800 nM
IC50 [4]: 0.21 nM
SMILES: CCc1nc2c(C)cc(C)nc2n1Cc1ccc(-c2ccccc2S(=O)(=O)NC(=O)C(C)C)cc1
inhibition in vivo at 0.1 mg/kg (Rattus norvegicus [2]): 100%
Duration (Rattus norvegicus [3]): 5 h

IC50 [1]: 2400 nM
IC50 [4]: 0.68 nM
SMILES: CCc1nc2c(C)cc(C)nc2n1Cc1ccc(-c2ccccc2S(=O)(=O)NC(=O)C2CC2)cc1
inhibition in vivo at 0.1 mg/kg (Rattus norvegicus [2]): 95%
Duration (Rattus norvegicus [5]): >6 h
inhibition in vivo at 0.3 mg/kg (Rattus norvegicus [6]): 99%
Duration (Rattus norvegicus [3]): >6 h

IC50 [1]: > 10000 nM
IC50 [4]: 2.2 nM
SMILES: CCc1nc2c(C)cc(C)nc2n1Cc1ccc(-c2ccccc2S(=O)(=O)NC(C)=O)cc1
Duration (Rattus norvegicus [7]): 3.5 h
inhibition in vivo at 1 mg/kg (Rattus norvegicus [8]): 100%

IC50 [1]: 50000 nM
SMILES: CCc1nc2c(C)cc(C)nc2n1Cc1ccc(-c2ccccc2-c2nn[nH]n2)cc1 [L-158809]
inhibition in vivo at 0.1 mg/kg (Rattus norvegicus [2]): 85%
ED50 (Rattus norvegicus [9]): 0.023 mg/kg
ED50 (Rattus norvegicus [10]): 0.029 mg/kg
Duration (Rattus norvegicus [3]): >6 h
Duration (Rattus norvegicus [11]): >6 h
inhibition in vivo at 0.1 mg/kg (Rattus norvegicus [12]): 75%

IC50 [1]: 3600 nM
IC50 [4]: 0.27 nM
SMILES: CCCC(=O)NS(=O)(=O)c1ccccc1-c1ccc(Cn2c(CC)nc3c(C)cc(C)nc32)cc1
Duration (Rattus norvegicus [7]): >6 h
inhibition in vivo at 1 mg/kg (Rattus norvegicus [8]): 99%
